Screens from PubChem BioAssay.
This is a sample that favours compounds with a hit; in the whole collection about 4.7% have one here.
Cl transport mod – modulates chloride dependent transport by human KCC2. AID 1456. KCC2 cells, thallium flux FluoZin-2 fluorescence. hit rate 2.2% among 190,000. B-score of Tl+ flux slope (higher = more flux/activation; lower = inhibition) at 10 µM;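 active means thallium flux slope and its plate-corrected score both differing from the plate sample mean at a set confidence after two filtering rounds, in either direction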;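 further: slope of fluorescence scaled to starting intensity during 10 to 20 s after thallium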
MrgX1 antag – human MrgX1 receptor antagonism, primary screen. MRGX1-HEK293 calcium flux, Fluo-4, BAM8-22 antagonism; active compounds read low. Q96LB2. B-score at 10 µM. hit rate 1.3% among 310,000. AID 588676;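 active means calcium-response B-score plate-corrected more than 3 library SD below zero, starting fluorescence within 5 deviations, no agonist response on first addition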;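 further: peak minus trough fluorescence over baseline after final BAM8-22 challenge near maximal dose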
RGS4 block – inhibitors of human RGS4 | B-score at 10 µM | HEK293 M3R/RGS4 inducible, Fluo-4 calcium flux; active compounds read high; triggered by carbachol at its EC20 | P49798 | hit rate 0.45% among 310,000;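 active means B-score, a plate-corrected calcium signal, over three deviations above library mean, with baseline fluorescence within five deviations of library mean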;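 further: RGS4 expression induced by doxycycline in cells with stable M3 receptor; B-score is computed from the integrated fluorescence ratio over baseline after carbachol; higher B-score means a larger calcium signal and so more RGS4 inhibition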
RGS4 pot – RGS4 potentiation or activation. HEK293 M3R/inducible RGS4, carbachol calcium flux Fluo4; active compounds read low. B-score at 10 µM. hit rate 0.92% among 310,000;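 active means B-score of the integrated calcium signal more than 4 SD below the library mean, with starting fluorescence not abnormally high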;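 further: negative B-score means reduced calcium response which marks RGS4 activation or potentiation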
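Test system: HEK293 cells with stable M3R and inducible RGS4; also added: carbachol at ECmax as muscarinic agonist stimulus; schedule: dye loading 30 min 37 °C, buffer rest 30 min RT; technique: kinetic calcium fluorescence imaging with Fluo4-AM dye, 2 µM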
MrgX1 ag – activates human MrgX1 receptor signaling; AID 588627; Q96LB2; B-score at 10 µM; hit rate 0.44% among 310,000; MrgX1-HEK293 cells, Fluo-4 calcium fluorescence, agonist mode; active compounds read high;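 active means calcium response B-score plate-corrected fluorescence ratio at least 3 library SD, with starting fluorescence B-score inside 5 SD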
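Test system: HEK293 cells stably expressing human MrgX1 receptor; amount: 15,000 cells per well; doses: compound delivered in addition one of three; times: overnight plating before 1 h dye loading; detection: Fluo-4 NW calcium-flux fluorescence, kinetic read; read-out basis: B-scored fluorescence response ratio; controls: positive and negative controls per plate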
MrgX1 allo act – allosterically activates human MrgX1 receptor signaling. B-score at 10 µM. Q96LB2. hit rate 0.63% among 310,000. MrgX1-HEK293, Fluo-4 calcium flux, FDSS; active compounds read high. AID 588675;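 active means plate-corrected calcium response at least 3 library SD above typical, normal starting fluorescence, not activating the receptor alone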;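 further: compound read alongside a low EC10 to EC30 dose of BAM8-22 agonist; peak minus trough fluorescence over baseline measured at the second addition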
MrgX1 PAM conf – reconfirmed allosteric activator of human MrgX1 receptor; activation (ratio percentage), % at 10 µM; hit rate 13% among 1,200; MrgX1-HEK293, Fluo-4 calcium fluorescence, FDSS; AID 602413; shares compounds with MrgX1 allo act;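 active means ratio at least 3 SD above the weak peptide control, stable starting fluorescence, no direct agonism earlier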;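 further: compound followed by low BAM8-22 agonist challenge near EC20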
HEK293 Ca flux – MrgX1 antagonist counter-screen hit in parental HEK293 cells. fluorescence ratio F(max-min)/F0 at 10 µM. shares compounds with MrgX1 antag. hit rate 2% among 4,000. AID 624111. Fluo-4 calcium fluorescence, FDSS;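 active means duplicate-averaged calcium fluorescence ratio at least three times the standard deviation of buffer wells, a nonspecific response in parental cells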
HEK293 Ca counter – MrgX1 allosteric activator counter-screen hit in parental HEK293 cells | shares compounds with MrgX1 antag | parental HEK293 calcium flux, Fluo-4 fluorescence ratio; active compounds read high | fluorescence ratio F(max-min)/F0 at 10 µM | hit rate 0.4% among 4,000 | AID 624114;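 active means calcium fluorescence ratio, averaged over duplicates, at least 3 SD of the buffer-well ratio, meaning a nonspecific response in receptor-free cells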;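 further: untransfected parental HEK293 lacking MrgX1 used as counterscreen for MrgX1 allosteric activators; fluorescence change taken during the second addition on a kinetic imager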
HEK293 Ca cntr2 – activity in parental HEK293 cells lacking MrgX1 receptor; shares compounds with MrgX1 antag; Fluo-4 calcium fluorescence (FDSS); active compounds read high; fluorescence ratio F(max-min)/F0 at 10 µM; hit rate 8.7% among 4,000; AID 624115;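 active means calcium fluorescence ratio at least three times the spread of buffer wells, meaning a non-specific response in parental cells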
Active calls of the source: *; i = inactive; . = not tested or not shown.

SMILES	Cl transport mod	MrgX1 antag	RGS4 block	RGS4 pot	MrgX1 ag	MrgX1 allo act	MrgX1 PAM conf	HEK293 Ca flux	HEK293 Ca counter	HEK293 Ca cntr2
CN(C)S(=O)(=O)c1ccc(N2CCCC2)c(C(=O)N2CCN(S(=O)(=O)c3ccccc3F)CC2)c1	.	i	i	i	i	i	.	.	.	.
CCOC(=O)c1c(C)[nH]c(C(=O)OCC(=O)NC2(C#N)CCCCC2)c1C	.	i	i	i	i	i	.	.	.	.
CCOC(=O)c1c(-c2ccccc2)nc2ccc(C)cn12	-1.3	i	i	i	i	9.5*	i	i	i	i
Cc1ccn2c(=O)c(C(=O)NC3CCCCC3C)c(O)nc2c1 (centres undefined)	.	i	i	i	i	9.3*	i	i	i	i
CCCCc1cc(=O)oc2cc(OC(C)C(=O)NCc3ccccn3)c(Cl)cc12 (centres undefined)	.	i	i	i	i	13*	i	i	i	i
COCCNC(=O)c1ccc2c(c1)NC(=O)CS2	-0.11	i	i	i	i	i	.	.	.	.
COCCn1c(C)cc(/C=C2\NC(=S)N(C)C2=O)c1C	1.2	i	i	i	i	i	.	.	.	.
O=C(NNC(=O)c1ccccc1O)c1ccc(Cl)c(S(=O)(=O)N2CCc3ccccc32)c1	.	i	i	i	i	i	.	.	.	.
Cc1c(C(=O)O)c(C(=O)O)c2n1CCS2	0.066	i	i	i	i	i	.	.	.	.
O=C(CC(=O)Nc1cccc(Cl)c1)N/N=C\c1ccccc1	0.39	i	i	i	i	i	.	.	.	.
Cc1nc(N2CCN(C)CC2)c2sc(=S)n(-c3ccccc3)c2n1	0.27	i	i	i	i	i	.	.	.	.
CC(C)[C@H](NC(=O)N1CCn2c1nc1ccccc12)C(=O)N1CCCCC1	.	i	i	i	i	i	.	.	.	.
CC1(C)Cc2ccccc2-c2nnc(SCC(=O)N3CCN(c4ccccc4)CC3)n21	.	i	i	i	i	10*	9.3%*	i	i	i
CS(=O)(=O)N(Cc1cc2ccccc2[nH]c1=O)C1CCCCC1	0.085	i	i	i	i	6.8*	i	i	i	i
Cc1ccnc(NC(=O)c2ccc(Cl)s2)c1	.	i	i	i	i	8.5*	i	i	i	i
CCN(CC(=O)Nc1c(F)cccc1F)C(=O)c1ccc(C(F)(F)F)cc1	.	i	i	i	i	8.1*	i	i	i	i
COc1ccccc1NS(=O)(=O)c1cccc(NC(=O)c2[nH]c(C)c(C(C)=O)c2C)c1	-0.8	i	i	i	i	7.4*	i	i	i	i
CCN(CC)c1ccc(NC(=O)CCN2C(=O)c3ccccc3S2(=O)=O)c(C)c1	.	i	i	i	i	i	.	.	.	.
CCN(/N=C/c1ccc(Cl)cc1)c1cc(=O)n(C)c(=O)[nH]1	-0.038	i	i	i	i	i	.	.	.	.
CCCSc1nnc(N2C(=O)CC(c3ccsc3)C3=C2CCCC3=O)s1 (centres undefined)	0.15	i	i	i	i	8.8*	i	i	i	i
COc1nc(NC(=O)c2ccc(F)cc2)nc(OC)c1-c1ccccc1	.	i	i	i	i	8.2*	i	i	i	i
Cc1cccc2cc3c(NC(=O)C(C)(C)C)nn(CC(C)C)c3nc12	.	i	i	i	i	i	.	.	.	.
O=C(COC(=O)c1cccc(O)c1)Nc1ccc(OC(F)F)cc1	-0.0098	i	i	i	i	10*	i	i	i	i
Cn1c(=O)c2c(nc(Sc3ncnn3CC(=O)N3CCOCC3)n2C)n(C)c1=O	0.45	i	i	i	i	i	.	.	.	.
CCC(=O)Nc1c2c(nn1-c1ccc(F)cc1)CS(=O)(=O)C2	.	i	i	i	i	i	.	.	.	.
SMILES	Cl transport mod	MrgX1 antag	RGS4 block	RGS4 pot	MrgX1 ag	MrgX1 allo act	MrgX1 PAM conf	HEK293 Ca flux	HEK293 Ca counter	HEK293 Ca cntr2
COc1cc([N+](=O)[O-])c(N2CCOCC2)c([N+](=O)[O-])c1OC	-0.09	i	i	i	i	i	.	.	.	.
CC(C)Sc1nc(N)nc(-c2cccs2)c1C#N	-2	i	i	i	i	9.1*	i	i	i	i
COc1ccc(OC)c(C2c3[nH]c4ccccc4c3C[C@H]3C(=O)N(CCCOC(C)C)CC(=O)N23)c1 (some centres undefined)	.	i	i	i	i	i	.	.	.	.
COC(=O)c1cccc(Nc2cc(C)nc(-c3ccccc3O)n2)c1	.	i	i	i	i	i	.	.	.	.
CCOc1ccc(C(=O)NCC(=O)OCC(=O)N2CCC(C)CC2)cc1	.	i	i	i	i	8*	i	i	i	i
Cc1ccccc1NS(=O)(=O)c1ccc(NC(=O)c2ccco2)cc1	1.2	i	i	i	i	11*	i	i	i	i
COc1cccc(N2CCN(c3ccc4nnc(CCC(=O)Nc5ccccn5)n4n3)CC2)c1	.	i	i	i	i	7.5*	i	i	i	i
CC(=O)Cc1nsc(NC(=O)c2ccc(-c3cccc(Cl)c3)o2)n1	-1.5	i	i	i	i	13*	15%*	i	i	i
COc1ccccc1NC(=O)c1ccc(NS(=O)(=O)c2ccc(F)c(F)c2F)cc1	-1.2	i	i	i	i	36*	28%*	i	i	i
Cn1c(N2CCN(C(c3ccccc3)c3ccccc3)CC2)nc2ccccc21	.	i	i	-7.1*	i	7.5*	i	i	i	i
N#Cc1cc2ccccc2nc1N	0.55	i	i	i	i	i	.	.	.	.
